# Laboratory results reported in ChEMBL document CHEMBL5058577, “EUbOPEN Chemogenomics Library 2 (Multiplex)” (2022).
# Test system: U2OS
# Assay: Multiplex assay against U2OS
# Assay type: toxicity, cell-based
# Details: human
# How it was run: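 Compound was added to live cells that had been stained at seeding with Hoechst33342, BioTracker Green Microtubule Cytoskeleton Dye, MitoTracker Red and Annexin V Alexa Fluor 680, and imaging followed on a CQ1 microscope at 37°C and 5% CO2. CellPathfinder machine-learning gating divided cells into Hoechst high-intensity objects or normal cells, normal cells into healthy, pyknosed or fragmented nuclei, and pyknosed cells into mitotic or apoptotic. Tubulin, mitochondrial-mass and membrane-permeability phenotypes are per cents of healthy-nucleus cells.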
# [1] = 12 h, 1 µM, compound concentration 1 uM, replicate 1
# [2] = 12 h, 1 µM, compound concentration 1 uM, replicate 2
# [3] = 12 h, 10 µM, compound concentration 10 uM, replicate 1
# [4] = 12 h, 10 µM, compound concentration 10 uM, replicate 2
# [5] = 24 h, 1 µM, compound concentration 1 uM, replicate 1
# [6] = 24 h, 1 µM, compound concentration 1 uM, replicate 2
# [7] = 24 h, 10 µM, compound concentration 10 uM, replicate 1
# [8] = 24 h, 10 µM, compound concentration 10 uM, replicate 2
# [9] = 48 h, 1 µM, compound concentration 1 uM, replicate 1
# [10] = 48 h, 1 µM, compound concentration 1 uM, replicate 2
# [11] = 48 h, 10 µM, compound concentration 10 uM, replicate 1
# [12] = 48 h, 10 µM, compound concentration 10 uM, replicate 2
smiles,measurement,setting,value
CNC[C@H](O)c1ccc(O)c(O)c1 [EPINEPHRINE],Population Apoptotic (%),[1],88%
same,Population Fragmented Nuclei (%),[1],35%
same,Population Healthy Nuclei (%),[1],56%
same,Population Hoechst High Intensity Objects (%),[1],2%
same,Population Membrane Permeable-Phenotype (%),[1],5%
same,Population Mitochondria Different-Phenotype (%),[1],1%
same,Population Mitotic Cells (%),[1],11%
same,Population Normal (%),[1],97%
same,Population Pyknosed Nuclei (%),[1],7%
same,Population Tubulin-Different-Phenotype (%),[1],2%
same,Total Cell Count,[1],229
same,Population Apoptotic (%),[2],80%
same,Population Fragmented Nuclei (%),[2],17%
same,Population Healthy Nuclei (%),[2],77%
same,Population Hoechst High Intensity Objects (%),[2],0%
same,Population Membrane Permeable-Phenotype (%),[2],7%
same,Population Mitochondria Different-Phenotype (%),[2],2%
same,Population Mitotic Cells (%),[2],20%
same,Population Normal (%),[2],100%
same,Population Pyknosed Nuclei (%),[2],5%
same,Population Tubulin-Different-Phenotype (%),[2],4%
same,Total Cell Count,[2],92
same,Population Apoptotic (%),[3],92%
same,Population Fragmented Nuclei (%),[3],41%
same,Population Healthy Nuclei (%),[3],45%
same,Population Hoechst High Intensity Objects (%),[3],6%
same,Population Membrane Permeable-Phenotype (%),[3],7%
same,Population Mitochondria Different-Phenotype (%),[3],1%
same,Population Mitotic Cells (%),[3],8%
same,Population Normal (%),[3],93%
same,Population Pyknosed Nuclei (%),[3],13%
same,Population Tubulin-Different-Phenotype (%),[3],4%
same,Total Cell Count,[3],199
same,Population Apoptotic (%),[4],86%
same,Population Fragmented Nuclei (%),[4],33%
same,Population Healthy Nuclei (%),[4],50%
same,Population Hoechst High Intensity Objects (%),[4],9%
same,Population Membrane Permeable-Phenotype (%),[4],6%
same,Population Mitochondria Different-Phenotype (%),[4],2%
same,Population Mitotic Cells (%),[4],13%
same,Population Normal (%),[4],90%
same,Population Pyknosed Nuclei (%),[4],15%
same,Population Tubulin-Different-Phenotype (%),[4],6%
same,Total Cell Count,[4],105
same,Population Apoptotic (%),[5],84%
same,Population Fragmented Nuclei (%),[5],28%
same,Population Healthy Nuclei (%),[5],64%
same,Population Hoechst High Intensity Objects (%),[5],2%
same,Population Membrane Permeable-Phenotype (%),[5],6%
same,Population Mitochondria Different-Phenotype (%),[5],1%
same,Population Mitotic Cells (%),[5],15%
same,Population Normal (%),[5],97%
same,Population Pyknosed Nuclei (%),[5],7%
same,Population Tubulin-Different-Phenotype (%),[5],2%
same,Total Cell Count,[5],278
same,Population Apoptotic (%),[6],75%
same,Population Fragmented Nuclei (%),[6],19%
same,Population Healthy Nuclei (%),[6],68%
same,Population Membrane Permeable-Phenotype (%),[6],7%
same,Population Mitochondria Different-Phenotype (%),[6],5%
same,Population Mitotic Cells (%),[6],25%
same,Population Pyknosed Nuclei (%),[6],11%
same,Population Tubulin-Different-Phenotype (%),[6],1%
same,Total Cell Count,[6],105
same,Population Apoptotic (%),[7],94%
same,Population Fragmented Nuclei (%),[7],39%
same,Population Healthy Nuclei (%),[7],50%
same,Population Hoechst High Intensity Objects (%),[7],9%
same,Population Membrane Permeable-Phenotype (%),[7],11%
same,Population Mitochondria Different-Phenotype (%),[7],5%
same,Population Mitotic Cells (%),[7],5%
same,Population Normal (%),[7],90%
same,Population Pyknosed Nuclei (%),[7],10%
same,Population Tubulin-Different-Phenotype (%),[7],6%
same,Total Cell Count,[7],195
same,Population Apoptotic (%),[8],100%
same,Population Fragmented Nuclei (%),[8],31%
same,Population Healthy Nuclei (%),[8],45%
same,Population Hoechst High Intensity Objects (%),[8],11%
same,Population Membrane Permeable-Phenotype (%),[8],2%
same,Population Mitochondria Different-Phenotype (%),[8],0%
same,Population Mitotic Cells (%),[8],0%
same,Population Normal (%),[8],88%
same,Population Pyknosed Nuclei (%),[8],22%
same,Population Tubulin-Different-Phenotype (%),[8],2%
same,Total Cell Count,[8],96
same,Population Apoptotic (%),[9],87%
same,Population Fragmented Nuclei (%),[9],24%
same,Population Healthy Nuclei (%),[9],66%
same,Population Hoechst High Intensity Objects (%),[9],0%
same,Population Membrane Permeable-Phenotype (%),[9],9%
same,Population Mitochondria Different-Phenotype (%),[9],5%
same,Population Mitotic Cells (%),[9],12%
same,Population Normal (%),[9],99%
same,Population Pyknosed Nuclei (%),[9],9%
same,Population Tubulin-Different-Phenotype (%),[9],4%
same,Total Cell Count,[9],333
same,Population Apoptotic (%),[10],92%
same,Population Fragmented Nuclei (%),[10],18%
same,Population Healthy Nuclei (%),[10],72%
same,Population Membrane Permeable-Phenotype (%),[10],4%
same,Population Mitochondria Different-Phenotype (%),[10],3%
same,Population Mitotic Cells (%),[10],7%
same,Population Tubulin-Different-Phenotype (%),[10],2%
same,Total Cell Count,[10],150
same,Population Apoptotic (%),[11],92%
same,Population Fragmented Nuclei (%),[11],41%
same,Population Healthy Nuclei (%),[11],44%
same,Population Hoechst High Intensity Objects (%),[11],10%
same,Population Membrane Permeable-Phenotype (%),[11],15%
same,Population Mitochondria Different-Phenotype (%),[11],8%
same,Population Mitotic Cells (%),[11],7%
same,Population Normal (%),[11],89%
same,Population Pyknosed Nuclei (%),[11],14%
same,Population Tubulin-Different-Phenotype (%),[11],10%
same,Total Cell Count,[11],215
same,Population Apoptotic (%),[12],94%
same,Population Fragmented Nuclei (%),[12],36%
same,Population Healthy Nuclei (%),[12],40%
same,Population Hoechst High Intensity Objects (%),[12],17%
same,Population Membrane Permeable-Phenotype (%),[12],24%
same,Population Mitochondria Different-Phenotype (%),[12],13%
same,Population Mitotic Cells (%),[12],5%
same,Population Normal (%),[12],82%
same,Population Pyknosed Nuclei (%),[12],23%
same,Population Tubulin-Different-Phenotype (%),[12],13%
same,Total Cell Count,[12],87
O=S(=O)(c1ccccc1)c1cnc2c(N3CCNCC3)cccc2c1 [INTEPIRDINE],Population Apoptotic (%),[1],76%
same,Population Fragmented Nuclei (%),[1],23%
same,Population Healthy Nuclei (%),[1],68%
same,Population Hoechst High Intensity Objects (%),[1],1%
same,Population Membrane Permeable-Phenotype (%),[1],6%
same,Population Mitochondria Different-Phenotype (%),[1],3%
same,Population Mitotic Cells (%),[1],23%
same,Population Normal (%),[1],98%
same,Population Pyknosed Nuclei (%),[1],7%
same,Population Tubulin-Different-Phenotype (%),[1],4%
same,Total Cell Count,[1],267
same,Population Apoptotic (%),[2],70%
same,Population Fragmented Nuclei (%),[2],17%
same,Population Healthy Nuclei (%),[2],71%
same,Population Hoechst High Intensity Objects (%),[2],0%
same,Population Membrane Permeable-Phenotype (%),[2],7%
same,Population Mitochondria Different-Phenotype (%),[2],6%
same,Population Mitotic Cells (%),[2],30%
same,Population Normal (%),[2],100%
same,Population Pyknosed Nuclei (%),[2],11%
same,Population Tubulin-Different-Phenotype (%),[2],7%
same,Total Cell Count,[2],88
same,Population Apoptotic (%),[3],58%
same,Population Fragmented Nuclei (%),[3],25%
same,Population Healthy Nuclei (%),[3],61%
same,Population Hoechst High Intensity Objects (%),[3],3%
same,Population Membrane Permeable-Phenotype (%),[3],23%
same,Population Mitochondria Different-Phenotype (%),[3],11%
same,Population Mitotic Cells (%),[3],41%
same,Population Normal (%),[3],96%
same,Population Pyknosed Nuclei (%),[3],12%
same,Population Tubulin-Different-Phenotype (%),[3],14%
same,Total Cell Count,[3],204
same,Population Apoptotic (%),[4],85%
same,Population Fragmented Nuclei (%),[4],10%
same,Population Healthy Nuclei (%),[4],79%
same,Population Hoechst High Intensity Objects (%),[4],2%
same,Population Membrane Permeable-Phenotype (%),[4],12%
same,Population Mitochondria Different-Phenotype (%),[4],13%
same,Population Mitotic Cells (%),[4],14%
same,Population Normal (%),[4],97%
same,Population Pyknosed Nuclei (%),[4],10%
same,Population Tubulin-Different-Phenotype (%),[4],10%
same,Total Cell Count,[4],139
same,Population Apoptotic (%),[5],80%
same,Population Fragmented Nuclei (%),[5],22%
same,Population Healthy Nuclei (%),[5],67%
same,Population Hoechst High Intensity Objects (%),[5],2%
same,Population Membrane Permeable-Phenotype (%),[5],7%
same,Population Mitochondria Different-Phenotype (%),[5],2%
same,Population Mitotic Cells (%),[5],19%
same,Population Normal (%),[5],97%
same,Population Pyknosed Nuclei (%),[5],9%
same,Population Tubulin-Different-Phenotype (%),[5],4%
same,Total Cell Count,[5],319
same,Population Apoptotic (%),[6],69%
same,Population Fragmented Nuclei (%),[6],14%
same,Population Healthy Nuclei (%),[6],73%
same,Population Hoechst High Intensity Objects (%),[6],0%
same,Population Membrane Permeable-Phenotype (%),[6],3%
same,Population Mitochondria Different-Phenotype (%),[6],3%
same,Population Mitotic Cells (%),[6],30%
same,Population Normal (%),[6],99%
same,Population Pyknosed Nuclei (%),[6],12%
same,Population Tubulin-Different-Phenotype (%),[6],1%
same,Total Cell Count,[6],108
same,Population Apoptotic (%),[7],72%
same,Population Fragmented Nuclei (%),[7],23%
same,Population Healthy Nuclei (%),[7],60%
same,Population Hoechst High Intensity Objects (%),[7],3%
same,Population Membrane Permeable-Phenotype (%),[7],17%
same,Population Mitochondria Different-Phenotype (%),[7],14%
same,Population Mitotic Cells (%),[7],27%
same,Population Normal (%),[7],96%
same,Population Pyknosed Nuclei (%),[7],16%
same,Population Tubulin-Different-Phenotype (%),[7],10%
same,Total Cell Count,[7],233
same,Population Apoptotic (%),[8],77%
same,Population Fragmented Nuclei (%),[8],10%
same,Population Healthy Nuclei (%),[8],77%
same,Population Hoechst High Intensity Objects (%),[8],0%
same,Population Membrane Permeable-Phenotype (%),[8],10%
same,Population Mitochondria Different-Phenotype (%),[8],17%
same,Population Mitotic Cells (%),[8],22%
same,Population Normal (%),[8],99%
same,Population Pyknosed Nuclei (%),[8],11%
same,Population Tubulin-Different-Phenotype (%),[8],6%
same,Total Cell Count,[8],156
same,Population Apoptotic (%),[9],89%
same,Population Fragmented Nuclei (%),[9],15%
same,Population Healthy Nuclei (%),[9],70%
same,Population Hoechst High Intensity Objects (%),[9],3%
same,Population Membrane Permeable-Phenotype (%),[9],6%
same,Population Mitochondria Different-Phenotype (%),[9],4%
same,Population Mitotic Cells (%),[9],10%
same,Population Normal (%),[9],96%
same,Population Pyknosed Nuclei (%),[9],14%
same,Population Tubulin-Different-Phenotype (%),[9],4%
same,Total Cell Count,[9],416
same,Population Apoptotic (%),[10],76%
same,Population Fragmented Nuclei (%),[10],13%
same,Population Healthy Nuclei (%),[10],68%
same,Population Membrane Permeable-Phenotype (%),[10],3%
same,Population Mitochondria Different-Phenotype (%),[10],2%
same,Population Mitotic Cells (%),[10],23%
same,Population Pyknosed Nuclei (%),[10],18%
same,Population Tubulin-Different-Phenotype (%),[10],2%
same,Total Cell Count,[10],148
same,Population Apoptotic (%),[11],78%
same,Population Fragmented Nuclei (%),[11],22%
same,Population Healthy Nuclei (%),[11],59%
same,Population Hoechst High Intensity Objects (%),[11],4%
same,Population Membrane Permeable-Phenotype (%),[11],15%
same,Population Mitochondria Different-Phenotype (%),[11],7%
same,Population Mitotic Cells (%),[11],22%
same,Population Normal (%),[11],95%
same,Population Pyknosed Nuclei (%),[11],17%
same,Population Tubulin-Different-Phenotype (%),[11],6%
same,Total Cell Count,[11],302
same,Population Apoptotic (%),[12],95%
same,Population Fragmented Nuclei (%),[12],13%
same,Population Healthy Nuclei (%),[12],75%
same,Population Hoechst High Intensity Objects (%),[12],2%
same,Population Membrane Permeable-Phenotype (%),[12],10%
same,Population Mitochondria Different-Phenotype (%),[12],12%
same,Population Mitotic Cells (%),[12],4%
same,Population Normal (%),[12],97%
same,Population Pyknosed Nuclei (%),[12],11%
same,Population Tubulin-Different-Phenotype (%),[12],4%
same,Total Cell Count,[12],201
